In general, half-life refers to how long it takes for the measured level to halve. A high value points to slow decline.

≈ marks a conversion by molar mass, not a printed value.

These results are taken from ChEMBL document CHEMBL1128473, “[(Biaryloxy)alkyl]isoxazoles: picornavirus inhibitors” (J Med Chem, 1995).

Data set [1] can be described thus: Metabolic stability expressed as half life values was monitored in vitro liver microsomal assay. To be noted: liver microsomes. The format is ADME, Microsome. In general terms: Liver microsomes are vesicles of endoplasmic reticulum, rich in cytochrome P450 enzymes.
For a further data set, the system named is Human rhinovirus sp. The data set can be described thus: Concentration inhibiting 50% of the serotypes tested to 50% of the viral concentration of untreated controls following 72 hr of exposure. The class given is functional. In short, it runs like this: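 Tissue culture infectious dose (TCID50) assay against a panel of 10 human rhinovirus serotypes. For each serotype, the viral concentration was compared with untreated controls after 72 h of compound exposure. MIC50 is the compound concentration at which half of the serotypes tested are reduced to 50% of the untreated-control viral concentration.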

Compound `Cc1cccc(-c2cc(C)c(OCCCc3cc(C)no3)c(C)c2)c1` gave a half-life in data set [1] above 3.33 h. This compound also yielded an MIC50 against Human rhinovirus sp. of 0.23 µM (≈ 0.0772 µg/mL).

In the data set with Human rhinovirus sp., `Cc1cc(CCCOc2c(C)cc(-c3ccc(Cl)cc3)cc2C)on1` had an MIC50 of 0.12 µM (≈ 0.0427 µg/mL).

Turning to `Cc1cc(CCCOc2c(C)cc(-c3cccc(Cl)c3)cc2C)on1`, the MIC50 with Human rhinovirus sp. was 0.27 µM (≈ 0.0961 µg/mL).
